According to ChEMBL document CHEMBL1142136, “Contribution of target gene mutations and efflux to decreased susceptibility of Salmonella enterica serovar typhimurium to fluoroquinolones and other antimicrobials” (2007):
Converted amounts (≈) assume the structure as drawn.

Key:
Assay type in all cases: functional, Salmonella enterica subsp. enterica serovar Typhimurium
[1] = test system: Salmonella typhimurium; assay: Antimicrobial activity against Salmonella enterica serovar Typhimurium CS9 gyrA+ with GyrA S83F, D87N, ParC S80I mutation
Procedure, shortened: (§1)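 MICs measured by broth microdilution on the Sensititre automated system and interpreted by CLSI broth microdilution standards. Ciprofloxacin was also tested by agar dilution, widening the range to 0.0075–128 μg/ml. Quality control strains were E. coli ATCC 25922 and 35218, E. faecalis ATCC 29212, S. aureus ATCC 29213 and P. aeruginosa ATCC 27853.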

[2] = test system: Salmonella typhimurium; assay: Antimicrobial activity against Salmonella enterica serovar Typhimurium S21 acrAB::Kan
Procedure, shortened: (§2)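 MICs by automated broth microdilution panels, interpreted to CLSI broth microdilution standards. Ciprofloxacin additionally tested by agar dilution across 0.0075 to 128 μg/ml. Quality control strains: E. coli ATCC 25922 and 35218, Enterococcus faecalis ATCC 29212, S. aureus ATCC 29213, P. aeruginosa ATCC 27853. Test strains are kanamycin-marked deletion mutants of ground-beef isolate S21.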

[3] = test system: Salmonella typhimurium; assay: Antimicrobial activity against Salmonella enterica serovar Typhimurium CS3 with GyrA S83F, D87N, ParC S80I mutation; procedure, shortened: as §1
[4] = test system: Salmonella typhimurium; assay: Antimicrobial activity against Salmonella enterica serovar Typhimurium S21 tolC::Kan; procedure, shortened: as §2
[5] = test system: Salmonella typhimurium; assay: Antimicrobial activity against Salmonella enterica serovar Typhimurium CHS18 acrAB::Kan with GyrA S38F mutation; procedure, shortened: as §1
[6] = test system: Salmonella typhimurium; assay: Antimicrobial activity against Salmonella enterica serovar Typhimurium CS9 tolC::Kan with GyrA S83F, D87N, ParC S80I mutation; procedure, shortened: as §1
[7] = test system: Salmonella typhimurium; assay: Antimicrobial activity against Salmonella enterica serovar Typhimurium CHS14 tolC::Kan with GyrA D87G mutant; procedure, shortened: as §1
[8] = test system: Salmonella typhimurium; assay: Antimicrobial activity against Salmonella enterica serovar Typhimurium CHS38 acrAB::Kan with GyrA D87G mutation; procedure, shortened: as §1
[9] = test system: Salmonella typhimurium; assay: Antimicrobial activity against Salmonella enterica serovar Typhimurium CHS38 with GyrA D87G mutation; procedure, shortened: as §1
[10] = test system: Salmonella typhimurium; assay: Antimicrobial activity against Salmonella enterica serovar Typhimurium CS1 gyrA+ with GyrA S83F, D87N, ParC S80I mutation; procedure, shortened: as §1
[11] = test system: Salmonella typhimurium; assay: Antimicrobial activity against Salmonella enterica serovar Typhimurium CHS18 gyrA+ with GyrA S38F mutation; procedure, shortened: as §1
[12] = test system: Salmonella typhimurium; assay: Antimicrobial activity against Salmonella enterica serovar Typhimurium S21-1 gyrA+; procedure, shortened: as §1
[13] = test system: Salmonella typhimurium; assay: Antimicrobial activity against Salmonella enterica serovar Typhimurium CS3 tolC::Kan with GyrA S83F, D87N, parC S80I mutation; procedure, shortened: as §1
[14] = test system: Salmonella typhimurium; assay: Antimicrobial activity against Salmonella enterica serovar Typhimurium S21 gyrA+; procedure, shortened: as §1
[15] = test system: Salmonella typhimurium; assay: Antimicrobial activity against Salmonella enterica serovar Typhimurium CHS14 acrAB::Kan with GyrA D87G mutation; procedure, shortened: as §1
[16] = test system: Salmonella typhimurium; assay: Antimicrobial activity against Salmonella enterica serovar Typhimurium CS1 tolC::Kan with GyrA S83F, D87N, ParC S80I mutation; procedure, shortened: as §1
[17] = test system: Salmonella typhimurium; assay: Antimicrobial activity against Salmonella enterica serovar Typhimurium CHS38 gyrA+ with GyrA D87G mutation; procedure, shortened: as §1
[18] = test system: Salmonella typhimurium; assay: Antimicrobial activity against Salmonella enterica serovar Typhimurium CS9 acrAB::Kan with GyrA S83F, D87N, ParC S80I mutation; procedure, shortened: as §1
[19] = test system: Salmonella typhimurium; assay: Antimicrobial activity against Salmonella enterica serovar Typhimurium CHS18 with GyrA S38F mutation; procedure, shortened: as §1
[20] = test system: Salmonella typhimurium; assay: Antimicrobial activity against Salmonella enterica serovar Typhimurium CS9 with GyrA S83F, D87N, ParC S80I mutation; procedure, shortened: as §1
[21] = test system: Salmonella typhimurium; assay: Antimicrobial activity against Salmonella enterica serovar Typhimurium S21; procedure, shortened: as §1
[22] = test system: Salmonella typhimurium; assay: Antimicrobial activity against Salmonella enterica serovar Typhimurium CHS14 with GyrA D87G mutation; procedure, shortened: as §1
[23] = test system: Salmonella typhimurium; assay: Antimicrobial activity against Salmonella enterica serovar Typhimurium S21-4 tolC::Kan with GyrA S83F, ParC S80I mutation; procedure, shortened: as §1
[24] = test system: Salmonella typhimurium; assay: Antimicrobial activity against Salmonella enterica serovar Typhimurium CS3 gyrA+ with GyrA S83F, D87N, ParC S80I mutation; procedure, shortened: as §1
[25] = test system: Salmonella typhimurium; assay: Antimicrobial activity against Salmonella enterica serovar Typhimurium CHS14 gyrA+ with GyrA D87G mutation; procedure, shortened: as §1
[26] = test system: Salmonella typhimurium; assay: Antimicrobial activity against Salmonella enterica serovar Typhimurium CS1 with GyrA S83F, D87N, ParC S80I mutation; procedure, shortened: as §1
[27] = test system: Salmonella typhimurium; assay: Antimicrobial activity against Salmonella enterica serovar Typhimurium CS3 acrAB::Kan with GyrA S83F, D87N, ParC S80I mutation; procedure, shortened: as §1
[28] = test system: Salmonella typhimurium; assay: Antimicrobial activity against Salmonella enterica serovar Typhimurium CHS38 tolC::Kan with GyrA D87G mutation; procedure, shortened: as §1
[29] = test system: Salmonella typhimurium; assay: Antimicrobial activity against Salmonella enterica serovar Typhimurium CHS18 tolC::Kan with GyrA S38F mutation; procedure, shortened: as §1
[30] = test system: Salmonella typhimurium; assay: Antimicrobial activity against Salmonella enterica serovar Typhimurium CS1 acrAB::Kan with GyrA S83F, D87N, ParC S80I mutation; procedure, shortened: as §1
[31] = test system: Salmonella typhimurium; assay: Antimicrobial activity against Salmonella enterica serovar Typhimurium S21-3 with GyrA S83F, ParC S80I mutation; procedure, shortened: as §1
[32] = test system: Salmonella typhimurium; assay: Antimicrobial activity against Salmonella enterica serovar Typhimurium S21-3 gyrA+ with ParC S80I mutation; procedure, shortened: as §1
[33] = test system: Salmonella typhimurium; assay: Antimicrobial activity against Salmonella enterica serovar Typhimurium S21-1 GyrA S83F mutant; procedure, shortened: as §1
[34] = test system: Salmonella typhimurium; assay: Antimicrobial activity against Salmonella enterica serovar Typhimurium S21-2 with GyrA S83F, ParC S80I mutation; procedure, shortened: as §1
[35] = test system: Salmonella typhimurium; assay: Antimicrobial activity against Salmonella enterica serovar Typhimurium S21-4 gyrA+ with ParC S80I mutation; procedure, shortened: as §1
[36] = test system: Salmonella typhimurium; assay: Antimicrobial activity against Salmonella enterica serovar Typhimurium S21-4 with GyrA S83F, ParC S80I mutation; procedure, shortened: as §1
[37] = test system: Salmonella typhimurium; assay: Antimicrobial activity against Salmonella enterica serovar Typhimurium S21-2 gyrA+ with ParC S80I mutation; procedure, shortened: as §1
[38] = test system: Salmonella typhimurium; assay: Antimicrobial activity against Salmonella enterica serovar Typhimurium S21-4 acrAB::Kan with GyrA S83F, ParC S80I mutation; procedure, shortened: as §1

Row | Structure (SMILES) | MIC [1] [µg/mL] | MIC [2] [µg/mL] | MIC [3] [µg/mL] | MIC [4] [µg/mL] | MIC [5] [µg/mL] | MIC [6] [µg/mL] | MIC [7] [µg/mL] | MIC [8] [µg/mL] | MIC [9] [µg/mL] | MIC [10] [µg/mL] | MIC [11] [µg/mL] | MIC [12] [µg/mL] | MIC [13] [µg/mL] | MIC [14] [µg/mL] | MIC [15] [µg/mL] | MIC [16] [µg/mL] | MIC [17] [µg/mL] | MIC [18] [µg/mL] | MIC [19] [µg/mL] | MIC [20] [µg/mL] | also measured
1 | O=C(N[C@H](CO)[C@H](O)c1ccc([N+](=O)[O-])cc1)C(Cl)Cl [CHLORAMPHENICOL] | > 32 | < 2 | > 32 | < 2 | 2 (≈ 6.19 µM) | > 32 | < 2 | 4 (≈ 12.4 µM) | 32 (≈ 99 µM) | > 32 | 4 (≈ 12.4 µM) | > 32 | > 32 | 8 (≈ 24.8 µM) | < 2 | > 32 | 32 (≈ 99 µM) | > 32 | 8 (≈ 24.8 µM) | > 32 | MIC [21]: 8 µg/mL (≈ 24.8 µM); MIC [22]: 8 µg/mL (≈ 24.8 µM); MIC [23]: 32 µg/mL (≈ 99 µM); MIC [24]: > 32 µg/mL; MIC [25]: 8 µg/mL (≈ 24.8 µM); MIC [26]: > 32 µg/mL; MIC [27]: > 32 µg/mL; MIC [28]: 4 µg/mL (≈ 12.4 µM); MIC [29]: 2 µg/mL (≈ 6.19 µM); MIC [30]: > 32 µg/mL
2 | CO/N=C(\C(=O)N[C@@H]1C(=O)N2C(C(=O)O)=C(CSC(=O)c3ccco3)CS[C@H]12)c1csc(N)n1 [CEFTIOFUR] | 1 (≈ 1.91 µM) | < 0.12 | 1 (≈ 1.91 µM) | < 0.12 | 0.12 (≈ 0.229 µM) | 0.5 (≈ 0.955 µM) | < 0.12 | 0.12 (≈ 0.229 µM) | 0.5 (≈ 0.955 µM) | 1 (≈ 1.91 µM) | 1 (≈ 1.91 µM) | 0.5 (≈ 0.955 µM) | 0.5 (≈ 0.955 µM) | 0.5 (≈ 0.955 µM) | < 0.12 | 0.5 (≈ 0.955 µM) | 0.5 (≈ 0.955 µM) | 0.5 (≈ 0.955 µM) | 1 (≈ 1.91 µM) | 1 (≈ 1.91 µM) | MIC [31]: 4 µg/mL (≈ 7.64 µM); MIC [32]: 4 µg/mL (≈ 7.64 µM); MIC [33]: 0.5 µg/mL (≈ 0.955 µM); MIC [34]: 4 µg/mL (≈ 7.64 µM); MIC [35]: 4 µg/mL (≈ 7.64 µM); MIC [21]: 0.5 µg/mL (≈ 0.955 µM); MIC [22]: 1 µg/mL (≈ 1.91 µM); MIC [36]: 4 µg/mL (≈ 7.64 µM); MIC [24]: 1 µg/mL (≈ 1.91 µM); MIC [25]: 1 µg/mL (≈ 1.91 µM); MIC [26]: 1 µg/mL (≈ 1.91 µM); MIC [27]: 0.5 µg/mL (≈ 0.955 µM); MIC [28]: 0.12 µg/mL (≈ 0.229 µM); MIC [37]: 4 µg/mL (≈ 7.64 µM); MIC [29]: 0.12 µg/mL (≈ 0.229 µM); MIC [30]: 0.5 µg/mL (≈ 0.955 µM)
3 | NC[C@H]1O[C@H](O[C@H]2[C@H](O)[C@@H](O[C@H]3O[C@H](CO)[C@@H](O)[C@H](N)[C@H]3O)[C@H](N)C[C@@H]2N)[C@H](O)[C@@H](O)[C@@H]1O [KANAMYCIN] | > 64 | > 64 | < 8 | > 64 | > 64 | > 64 | > 64 | > 64 | 8 (≈ 16.5 µM) | > 64 | > 64 | < 8 | > 64 | < 8 | > 64 | > 64 | > 64 | > 64 | 8 (≈ 16.5 µM) | < 8 | MIC [21]: < 8 µg/mL; MIC [22]: < 8 µg/mL; MIC [24]: > 64 µg/mL; MIC [25]: > 64 µg/mL; MIC [26]: < 8 µg/mL; MIC [27]: > 64 µg/mL; MIC [28]: > 64 µg/mL; MIC [29]: > 64 µg/mL; MIC [38]: > 64 µg/mL; MIC [30]: > 64 µg/mL
